In data set [1] the target is T1, S-methyl-5'-thioadenosine phosphorylase (Mus musculus) (UniProt Q9CQ65).
T1 sequence (whole entry): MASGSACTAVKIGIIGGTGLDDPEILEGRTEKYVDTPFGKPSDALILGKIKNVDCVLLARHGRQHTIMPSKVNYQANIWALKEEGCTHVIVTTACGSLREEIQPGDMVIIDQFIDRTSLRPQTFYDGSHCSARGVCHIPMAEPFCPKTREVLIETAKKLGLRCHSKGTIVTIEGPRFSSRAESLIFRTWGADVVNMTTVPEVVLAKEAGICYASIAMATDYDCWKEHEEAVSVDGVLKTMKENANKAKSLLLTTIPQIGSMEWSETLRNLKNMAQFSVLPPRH
Put plainly: The ability to act as substrates for MTA phosphorylase activity was determined by using a mouse liver enzyme preparation. Format: functional, tissue-based. On the set-up: concentration or dose not given beside the values. A digest of the protocol: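 Mouse liver MTA phosphorylase preparation, spectrophotometric assay. The analogue was used as substrate and the absorbance change at λ 305 was read after a 10-min incubation. Activity is expressed relative to MTA as control substrate. Duplicate samples, agreeing within 15%.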

In data set [2] the test system is L5178Y. In words: Effect of compound on spermidine(SPD) polyamine pool in L5178Y murine leukemia cells expressed in terms of nmol/10e6 cells. Format: functional, Mus musculus.
The subject of data set [3] is L5178Y. Put plainly: The concentration required to inhibit cell growth by 50% was measured on L5178Y Leukemic cell line of mouse(48h after exposure). Format: functional, cell-based. Put shortly:
(§1)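 Suspension cultures in RPMI 1640 with 10% Nu Serum, seeded at 0.3×10^5 cells/mL. Compounds were dissolved fresh in DMSO, diluted in serum-free medium, and tested at 0.1-1000 µM for 48 h (about 4 doublings). Cells were counted by Coulter counter and the 50% growth-inhibitory concentration determined.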

Data set [4] concerns L1210. Put plainly: Effect of compound on spermine(SPM) polyamine pool in L1210 murine leukemia cells expressed in terms of nmol/10e6 cells. Format: functional, Mus musculus.
In data set [5] the test system is L1210. In words: Effect of compound on spermidine(SPD) polyamine pool in L1210 murine leukemia cells expressed in terms of nmol/10e6 cells. In kind it is functional, Mus musculus.
The test system of a further data set is MOLT-4. In words: The concentration required to inhibit cell growth by 50% was measured on human MOLT-4 cells (96h after exposure). As to conditions: MOLT-4, 96 h. In kind it is functional, cell-based. Put shortly: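 MOLT-4 suspension culture in RPMI 1640 with 10% Nu Serum, seeded at 0.3×10^5 cells/mL. Compounds were freshly dissolved in DMSO, diluted in serum-free medium, and tested at 0.1-1000 µM for 96 h (about 4 doublings). Cells were counted electronically (Coulter) and the 50% growth-inhibitory concentration determined.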

Data set [6] has as its system L1210. Put plainly: The concentration required to inhibit cell growth by 50% was measured on L1210 Leukemic cell line of mouse(48h after exposure). In kind it is functional, cell-based. As to conditions: L1210, 48 h. Put shortly:
as §1

For data set [7], the system named is L5178Y. In words: Effect of compound on putrescine(PUT) polyamine pool in L5178Y murine leukemia cells expressed as nmol/10e6 cells. In kind it is functional, Mus musculus.
The next data set has as its system CCRF-CEM. Put plainly: The concentration required to inhibit cell growth by 50% was measured on human CCRF-CEM cells (96h after exposure). Format: functional, cell-based. A digest of the protocol:
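CCRF-CEM cells grown in 10% horse serum, seeded at 0.3×10^5 cells/mL. Compounds were freshly dissolved in DMSO, diluted in serum-free medium, and tested at 0.1-1000 µM for 96 h (about 4 doublings). Cells were counted by Coulter counter and the concentration giving 50% growth inhibition determined.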

In data set [8] the test system is L1210. Put plainly: Effect of compound on putrescine(PUT) polyamine pool in L1210 murine leukemia cells expressed in terms of nmol/10e6 cells. In kind it is functional, Mus musculus.
Data set [9] concerns the target Adenosylhomocysteinase (Bos taurus) (UniProt Q3MHL4). Put plainly: Percentage enzyme activity remaining was measured by the inhibition S-adenosyl-L-homocysteine hydrolase from bovine liver at 0.01 uM.
For data set [10], the system named is L5178Y. In words: Effect of compound on spermine(SPM) polyamine pool in L5178Y murine leukemia cells expressed in terms of nmol/10e6 cells. In kind it is functional, Mus musculus.
Data set [11] concerns the target T2, S-methyl-5'-thioadenosine phosphorylase (Mus musculus, UniProt Q9CQ65).
T2 sequence (Q9CQ65 whole entry): T1 sequence (whole entry)
In words: The inhibitory constant(Ki) for MTA phosphorylase activity was determined by using a mouse liver enzyme preparation. Put shortly: (§2)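 Mouse liver MTA phosphorylase preparation. Conversion of [methyl-³H]MTA to [methyl-³H]MTRP was measured in the presence of analogue. Ki was derived from Lineweaver-Burk plots. Duplicate samples, agreeing within 15%.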

For data set [12], the system named is L5178Y. In words: Effect of compound on putrescine(PUT) polyamine pool in L5178Y murine leukemia cells expressed in terms of nmol/10e6 cells. In kind it is functional, Mus musculus.
Compound in data set [13]: CSC[C@H]1O[C@@H](n2cnc3c(N)ncnc32)[C@H](O)[C@@H]1O
In words: The inhibitory constant for MTA phosphorylase activity was determined by using a mouse liver enzyme preparation. Format: functional, tissue-based. A digest of the protocol: as §2

A word on the IC50: it is the concentration that gives 50% inhibition. A word on the Ki: it is the dissociation constant of the complex between target and ligand, obtained from inhibition or displacement. As a reminder, the Km is the concentration of substrate that gives half-maximal velocity.

Chain of Adenosylhomocysteinase (Bos taurus) (Q3MHL4 whole entry, looked up): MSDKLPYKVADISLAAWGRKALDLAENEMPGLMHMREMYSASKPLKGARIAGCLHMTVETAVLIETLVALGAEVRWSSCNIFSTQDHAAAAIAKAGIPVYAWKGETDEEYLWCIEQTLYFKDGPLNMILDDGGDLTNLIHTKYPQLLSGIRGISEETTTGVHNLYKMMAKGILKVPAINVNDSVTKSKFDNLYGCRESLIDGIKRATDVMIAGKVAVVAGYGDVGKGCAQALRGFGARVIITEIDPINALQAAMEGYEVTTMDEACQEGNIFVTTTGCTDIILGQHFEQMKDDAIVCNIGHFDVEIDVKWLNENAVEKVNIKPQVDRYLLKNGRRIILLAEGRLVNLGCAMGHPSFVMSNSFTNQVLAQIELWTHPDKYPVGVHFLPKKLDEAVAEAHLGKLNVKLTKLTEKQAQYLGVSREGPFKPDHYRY

In data set [1], `Nc1ncnc2c1ncn2C1O[C@H](CSCCCl)[C@@H](O)[C@H]1O` (some centres not stated) returned a Control of 35%.
For the molecule `Nc1ncnc2c1ncn2C1O[C@H](CSCCBr)[C@@H](O)[C@H]1O` (some centres not stated), in [1], the Control was 38%.
As for `CSC[C@H]1O[C@@H](n2cnc3c(N)ncnc32)[C@H](O)[C@@H]1O` [METHYLTHIOADENOSINE], the Activity in the data set with L5178Y [2] turned out to be 2.79; with L1210 [4], 0.19; in the data set on L1210 [5] it was 1.22; in the data set on L5178Y [7], 1.85; in the data set with L1210 [8], 1.93; in data set [9], 101%. In the data set on L5178Y [10], this molecule gave an Activity of 0.43. Also, the IC50 with L5178Y [3] was 200 µM; with MOLT-4, 11 µM; in the data set with L1210 [6], 850 µM; with CCRF-CEM, 150 µM. In addition, in [1], the Control stood at 100%.
For the molecule `Nc1ncnc2c1ncn2C1O[C@H](CSCCCF)[C@@H](O)[C@H]1O` (some centres not stated), the Activity worked out at 1.79 with L5178Y [2]; 0.44 with L1210 [4]; 0.99 in the data set with L1210 [5]; 0.36 nmol/10e6 cells in the data set with L5178Y [12]; 0.34 with L1210 [8]; 97% in [9]. The Activity in the data set with L5178Y [10] is given as 1.07. Further, the IC50 with L5178Y [3] was found to be 600 µM; with MOLT-4, 25 µM; in the data set with L1210 [6], 600 µM; in the data set with CCRF-CEM it was 160 µM. For the same molecule, in [11], the affinity corresponds to a Ki of 4 µM. In data set [1], this molecule returned a Control of 66%.
Turning to `CCCSC[C@H]1OC(n2cnc3c(N)ncnc32)[C@H](O)[C@@H]1O` (some centres not stated), the Activity in the data set on L5178Y [2] is 1.18; in the data set on L1210 [4], 0.41; in the data set on L1210 [5], 0.57; in the data set with L5178Y [12], 0.25 nmol/10e6 cells; with L1210 [8] it was 0.26; in data set [9] it was 100%. In the data set with L5178Y [10], this molecule came in with an Activity of 1. Moreover, the IC50 with L5178Y [3] is 500 µM; in the data set with MOLT-4, 45 µM; with L1210 [6] it was 1000 µM; with CCRF-CEM, 160 µM. The molecule further returned a Ki in data set [11] of 1.7 µM. For the same molecule, in [1], the Control worked out at 102%.
On to `Nc1ncnc2c1ncn2C1O[C@H](CSCCF)[C@@H](O)[C@H]1O` (some centres not stated), for which the Activity amounted to 1.55 in the data set with L5178Y [2]; 0.86 in the data set on L1210 [4]; 1.95 in the data set with L1210 [5]; 0.27 nmol/10e6 cells in the data set with L5178Y [12]; 0.56 with L1210 [8]; 102% in data set [9]. In the data set on L5178Y [10], this molecule gave an Activity of 1.43. The IC50 in the data set with L5178Y [3] is 60 µM; with MOLT-4, 10 µM; with L1210 [6], 150 µM; in the data set with CCRF-CEM, 75 µM. The same molecule yielded a Control in [1] of 64%.
For the molecule `CCSC[C@H]1OC(n2cnc3c(N)ncnc32)[C@H](O)[C@@H]1O` (some centres not stated), the Activity in the data set with L5178Y [2] came to 1.75; in the data set on L1210 [4], 0.54; in the data set with L1210 [5] it was 1.01; in the data set with L5178Y [12], 0.69 nmol/10e6 cells; with L1210 [8], 0.77; in data set [9], 99%. The same molecule came in with an Activity in the data set with L5178Y [10] of 1.29. In addition, the half-maximal inhibitory concentration (IC50) came out at 250 µM in the data set with L5178Y [3], 20 µM in the data set on MOLT-4, 800 µM with L1210 [6] and 200 µM in the data set on CCRF-CEM. In [11], this molecule returned a Ki of 1.9 µM. Also, the Control in [1] turned out to be 95%.
Take `Nc1ncnc2c1ncn2C1O[C@H](CSCCO)[C@@H](O)[C@H]1O` (some centres not stated): the Activity is listed as 1.9 in the data set on L5178Y [2]; 0.58 with L1210 [4]; 1.17 with L1210 [5]; 0.66 nmol/10e6 cells in the data set on L5178Y [12]; 0.75 in the data set on L1210 [8]; 1.5 in the data set on L5178Y [10]. For the same molecule, the IC50 in the data set with L5178Y [3] was 500 µM; with MOLT-4, 40 µM; with L1210 [6], 1000 µM; in the data set on CCRF-CEM, 100 µM. Moreover, in data set [1], the Control is 34%.

B1: S-methyl-5'-thioadenosine phosphorylase (Mus musculus), Q9CQ65 (protein)
chain: T1 sequence (whole entry)
For the molecule B1, the Km in data set [13] was 1.3 µM.

For the origin of these results see ChEMBL document CHEMBL1125934, “Targeting 5'-deoxy-5'-(methylthio)adenosine phosphorylase by 5'-haloalkyl analogues of 5'-deoxy-5'-(methylthio)adenosine” (J Med Chem, 1991).
